Test results published in ChEMBL document CHEMBL2331435, “Structure-activity relationship study of vitamin k derivatives yields highly potent neuroprotective agents” (J Med Chem, 2013).
The source made the active and inactive calls. No cut-off for these calls is given here.

What was measured:
[1] = Neurotoxicity in mouse HT22 cells assessed as cell viability after 24 hrs by MTS assay; format: toxicity, cell-based, HT-22; details: read-out: TC50
Procedure, shortened: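 HT22 cells were seeded at 5.0 × 10^3 per well, cultured overnight, and treated with a range of compound concentrations without glutamate for 24 h. MTS was added for 2 h and absorbance read at 490 nm. Viability was expressed as percent of untreated cells, and TC50 was fit from titration curves (7- or 12-point, n = 3–4).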

HT-22 [2] = assay: Neuroprotective activity in mouse HT22 cells assessed as prevention from glutamate-induced oxidative cell death by MTS assay; format: functional
Procedure, shortened: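 HT22 cells grown in high-glucose DMEM with 10% FBS and antibiotic-antimycotic at 37°C, 5% CO2. Seeded at 5.0 × 10^3 cells/well overnight, then given 10 mM glutamate (final) plus compound from DMSO stock. MTS added 24 h after treatment, 2 h at 37°C, A490 read. Viability taken as % of untreated cells. PC50 from 12-point titrations; experiments repeated at least four times.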

[3] = Therapeutic index, ratio of cytotoxic TC50 for mouse HT22 cells to neuroprotective PD50 for mouse HT22 cells; format: cell-based, HT-22; details: read-out: TI
[4] = tested on: Radical scavenging activity; assay: Antioxidant activity assessed as DPPH free radical scavenging activity at 20 uM; format: functional
Procedure, shortened: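 Test agents at 20 μM final, added to 100 μM DPPH in methanol; absorbance at 517 nm monitored immediately for 10 min. Trolox and ascorbic acid served as positive controls, and the rate of absorbance loss was taken as antioxidant potency.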

HT-22 [5] = assay: Neuroprotective activity in mouse HT22 cells assessed as reduction of glutamate-induced mitochondrial superoxide generation at 250 nM after 8 hrs by MitoSOX RED staining-based fluorescence microscopic analysis; format: functional, cell-based
Procedure, shortened: (§1)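 HT22 cells were given 10 mM glutamate plus compound for 8 h, then co-stained with MitoSOX Red (5 μM final) and Mitotracker Deep Red (10 nM final) for 20 min. Cells were washed twice with HBSS and imaged live by fluorescence microscopy in HBSS.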

HT-22 [6] = assay: Neuroprotective activity in mouse HT22 cells assessed as prevention from tBuOOH-induced oxidative cell death after 3 hrs by MTS assay; format: functional, cell-based
Procedure, shortened: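 HT22 cells were seeded at 5.0 × 10^3 per well and cultured overnight, then exposed to 50 μM t-BuOOH (final) plus compound for 3 h. Medium was removed, cells were washed with HBSS and returned to normal medium. MTS was added 24 h after initial treatment, absorbance was read at 490 nm after 2 h, and viability was expressed as percent of untreated cells.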

HT-22 [7] = assay: Neuroprotective activity in mouse HT22 cells assessed as reduction of glutamate-induced mitochondrial fragmentation at 250 nM after 8 hrs by Mitotracker DR staining-based fluorescence microscopic analysis; format: functional, cell-based; procedure, shortened: as §1
Mus musculus [8] = assay: Toxicity in BALB/cByJ mouse assessed as outward signs of pain at 50 mg/kg, ip daily for 3 weeks measured 2 hrs after final injection; format: organism-based; design: dose 50 mg/kg, route intraperitoneal; details: in vivo
HT-22 [9] = assay: Antioxidant activity in mouse HT22 cells assessed as upregulation of NQO1 gene expression at 250 nM after 16 hrs by qRT-PCR analysis in the absence of glutamate; format: functional, cell-based
Procedure, shortened: (§2)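 HT22 cells were seeded at 3.0 × 10^5 per well and cultured overnight, then treated with or without 10 mM glutamate plus compound (DMSO stock) for 16 h. Cells were trypsinized and washed in cold Ca/Mg-free HBSS. HO-1 and NQO-1 mRNA were measured by qRT-PCR with β2-microglobulin as reference gene, and fold change was calculated by the Livak method.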

Mus musculus [10] = assay: Toxicity in BALB/cByJ mouse assessed as biochemical parameters at 50 mg/kg, ip daily for 3 weeks measured 2 hrs after final injection; format: organism-based; design: dose 50 mg/kg, route intraperitoneal; details: in vivo
HT-22 [11] = assay: Antioxidant activity in mouse HT22 cells assessed as reduction in glutamate-induced upregulation of HO1 gene expression at 250 nM after 16 hrs by qRT-PCR analysis relative to glutamate-treated control; format: functional, cell-based; procedure, shortened: as §2
Mus musculus [12] = assay: Toxicity in BALB/cByJ mouse assessed as outward signs of distress at 50 mg/kg, ip daily for 3 weeks measured 2 hrs after final injection; format: organism-based; design: dose 50 mg/kg, route intraperitoneal; details: in vivo
Mus musculus [13] = assay: Toxicity in BALB/cByJ mouse assessed as weight loss at 50 mg/kg, ip daily for 3 weeks measured 2 hrs after final injection; format: organism-based; design: dose 50 mg/kg, route intraperitoneal; details: in vivo
[14] = target: T1, Serine/threonine-protein phosphatase PGAM5, mitochondrial (Mus musculus) (UniProt Q8BX10); assay: Inhibition of glutamate-induced increase in lower band of PGAM5 in mouse HT22 cells at 125 nM after 16 hrs by Western blotting analysis; format: cell-based; details: HT-22
T1 sequence (whole entry): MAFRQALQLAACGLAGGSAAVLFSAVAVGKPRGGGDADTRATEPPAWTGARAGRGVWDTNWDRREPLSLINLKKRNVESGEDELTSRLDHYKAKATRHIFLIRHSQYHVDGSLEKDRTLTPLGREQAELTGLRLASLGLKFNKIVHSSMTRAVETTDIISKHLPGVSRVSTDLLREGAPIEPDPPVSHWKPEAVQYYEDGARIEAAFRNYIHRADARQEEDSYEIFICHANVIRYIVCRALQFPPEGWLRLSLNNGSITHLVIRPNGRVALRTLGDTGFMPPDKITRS
Procedure, shortened: (§3)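 HT22 cells were treated with 10 mM glutamate plus compound for 16 h, harvested, and lysed in low-salt buffer (50 mM Tris-HCl pH 7.4, 150 mM NaCl, 10% glycerol, Triton X-100, protease/phosphatase inhibitors) for 30 min with a brief sonication. Lysates were run on 4–12% gels and immunoblotted for phospho-Drp1 Ser637, total Drp1, PGAM5, actin and α-tubulin, then analyzed by densitometry.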

HT-22 [15] = assay: Antioxidant activity in mouse HT22 cells assessed as prevention of glutamate-induced intracellular accumulation of free radicals at 250 nM after 8 hrs by spectrofluorometric analysis; format: functional, cell-based
Procedure, shortened: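 HT22 cells were seeded at 5.0 × 10^3 per well and cultured overnight, then given 10 mM glutamate plus compound for 8 h. Rho123 was added at 5 μM final for 20 min, cells were washed twice with HBSS, and oxidized Rho123 fluorescence was read at 500 nm excitation and 536 nm emission.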

HT-22 [16] = assay: Antioxidant activity in mouse HT22 cells assessed as reduction in glutamate-induced upregulation of HO1 gene expression at 250 nM after 16 hrs by qRT-PCR analysis relative to untreated control; format: functional, cell-based; procedure, shortened: as §2
[17] = target: Dynamin-1-like protein (Mus musculus) (UniProt Q8K1M6); assay: Inhibition of glutamate-induced decrease in DRP1 phosphorylation at serine 637 in mouse HT22 cells at 125 nM after 16 hrs by Western blotting analysis; format: cell-based; details: HT-22; procedure, shortened: as §3
HT-22 [18] = assay: Antioxidant activity in mouse HT22 cells assessed as upregulation of HO1 gene expression at 250 nM after 16 hrs by qRT-PCR analysis in the absence of glutamate; format: functional, cell-based; procedure, shortened: as §2
HT-22 [19] = assay: Antioxidant activity in mouse HT22 cells assessed as upregulation of NQO1 protein expression 8 hrs by Western blotting analysis; format: functional, cell-based
HT-22 [20] = assay: Antioxidant activity in mouse HT22 cells assessed as upregulation of HO1 protein expression 8 hrs by Western blotting analysis; format: functional, cell-based
HT-22 [21] = assay: Antioxidant activity in mouse HT22 cells assessed as reduction in glutamate-induced upregulation of NQO1 gene expression at 250 nM after 16 hrs by qRT-PCR analysis relative to glutamate-treated control; format: functional, cell-based; procedure, shortened: as §2
HT-22 [22] = assay: Antioxidant activity in mouse HT22 cells assessed as prevention of glutamate-induced GSH depletion at 50 uM; format: functional, cell-based
Procedure, shortened: (§4)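 HT22 cells were exposed to 10 mM glutamate plus compound (DMSO stock) for 8 h. Total glutathione (reduced plus oxidized) in the supernatant of the cell homogenate was measured with a glutathione reductase enzymatic recycling kit. GSH reacts with DTNB to give TNB, read at 405 nm.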

HT-22 [23] = assay: Antioxidant activity in mouse HT22 cells assessed as prevention of glutamate-induced GSH depletion at 5 uM; format: functional, cell-based; procedure, shortened: as §4

Dynamin-1-like protein (Mus musculus), sequence (Q8K1M6 whole entry): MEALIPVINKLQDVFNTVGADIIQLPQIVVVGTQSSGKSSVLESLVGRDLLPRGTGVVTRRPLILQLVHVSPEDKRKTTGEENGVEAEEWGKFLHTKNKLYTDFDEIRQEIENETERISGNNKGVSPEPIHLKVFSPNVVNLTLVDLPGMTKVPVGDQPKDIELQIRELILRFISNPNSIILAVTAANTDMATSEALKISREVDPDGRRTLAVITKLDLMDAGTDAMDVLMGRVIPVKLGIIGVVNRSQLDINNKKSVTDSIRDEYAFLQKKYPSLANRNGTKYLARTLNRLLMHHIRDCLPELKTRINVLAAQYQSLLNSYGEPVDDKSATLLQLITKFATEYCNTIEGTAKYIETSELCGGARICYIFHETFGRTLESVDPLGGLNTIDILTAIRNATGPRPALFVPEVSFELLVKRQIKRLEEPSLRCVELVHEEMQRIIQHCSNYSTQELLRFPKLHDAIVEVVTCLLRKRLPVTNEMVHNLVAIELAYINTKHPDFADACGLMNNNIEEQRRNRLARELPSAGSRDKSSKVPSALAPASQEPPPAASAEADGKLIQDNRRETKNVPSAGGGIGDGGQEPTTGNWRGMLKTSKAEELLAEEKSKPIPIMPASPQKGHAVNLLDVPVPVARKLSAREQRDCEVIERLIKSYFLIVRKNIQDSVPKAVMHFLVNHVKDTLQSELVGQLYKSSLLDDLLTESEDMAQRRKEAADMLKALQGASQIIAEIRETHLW

CC1=CC(=O)c2ccccc2C1=O [MENADIONE]
CC50 at 24 h [1]: 19 µM
PD50 (HT-22 [2]): 797 nM
selectivity ratio [3]: 24

O=C1C=C(NCc2ccc(Cl)cc2)C(=O)c2ccccc21
CC50 at 24 h [1]: > 100 µM
PD50 (HT-22 [2]): 59 nM
selectivity ratio [3]: > 1700

O=C1C=C(NCC2CCCCC2)C(=O)c2ccccc21
CC50 at 24 h [1]: > 100 µM
PD50 (HT-22 [2]): 54 nM
selectivity ratio [3]: > 1850

CCNC1=CC(=O)c2ccccc2C1=O
CC50 at 24 h [1]: 81 µM
selectivity ratio [3]: 106

O=C1C=C(NCc2cccc(C(F)(F)F)c2)C(=O)c2ccccc21
CC50 at 24 h [1]: > 100 µM
PD50 (HT-22 [2]): 45 nM
selectivity ratio [3]: > 2220

C#CCNC1=CC(=O)c2ccccc2C1=O
CC50 at 24 h [1]: 53 µM
PD50 (HT-22 [2]): 120 nM
selectivity ratio [3]: 442

O=C1O[C@H]([C@@H](O)CO)C(O)=C1O
Activity [4]: Active

O=C1C=C(NCc2ccncc2)C(=O)c2ccccc21
CC50 at 24 h [1]: 80 µM
PD50 (HT-22 [2]): 72 nM
selectivity ratio [3]: 1110

O=C1C=C(NCc2ccccn2)C(=O)c2ccccc21
CC50 at 24 h [1]: 50 µM
selectivity ratio [3]: 54

O=C1C=CC(=O)c2ccccc21 [NAPHTHOQUINONE]
CC50 at 24 h [1]: 19 µM
selectivity ratio [3]: 12

NC1=CC(=O)c2ccccc2C1=O
CC50 at 24 h [1]: 49 µM
PD50 (HT-22 [2]): 61 nM
selectivity ratio [3]: 803

O=C1C=C(NCc2ccc(Cl)c(Cl)c2)C(=O)c2ccccc21
CC50 at 24 h [1]: > 100 µM
PD50 (HT-22 [2]): 46 nM
selectivity ratio [3]: > 2170

O=C1C=C(NC2CCCC2)C(=O)c2ccccc21
CC50 at 24 h [1]: 44 µM
selectivity ratio [3]: 108

Cc1ccc(CNC2=CC(=O)c3ccccc3C2=O)cc1
CC50 at 24 h [1]: > 100 µM
PD50 (HT-22 [2]): 66 nM
selectivity ratio [3]: > 1520

O=C1C=C(O)C(=O)c2ccccc21 [LAWSONE]
CC50 at 24 h [1]: > 100 µM
selectivity ratio [3]: 100

CC1=C(N)C(=O)c2ccccc2C1=O
CC50 at 24 h [1]: 54 µM
selectivity ratio [3]: 31

O=C(O)C1=CC(=O)c2ccccc2C1=O
CC50 at 24 h [1]: > 100 µM
selectivity ratio [3]: 140

CCCNC1=CC(=O)c2ccccc2C1=O
CC50 at 24 h [1]: 30 µM
selectivity ratio [3]: 91

CN(Cc1ccccc1)C1=CC(=O)c2ccccc2C1=O
CC50 at 24 h [1]: > 100 µM
selectivity ratio [3]: 781

CC1=C(C)C(=O)c2ccccc2C1=O
CC50 at 24 h [1]: 30 µM
selectivity ratio [3]: 254

O=C1C=C(NCc2ccccc2)C(=O)c2ccccc21
Activity (HT-22 [5]): Active
Activity (HT-22 [6]): Active
Activity (HT-22 [7]): Active
Activity (Mus musculus [8]): Non-toxic
CC50 at 24 h [1]: > 100 µM
Activity (HT-22 [9]): inactive
Activity (Mus musculus [10]): Non-toxic
Activity (HT-22 [11]): Active
Activity (Mus musculus [12]): Non-toxic
Activity (Mus musculus [13]): Non-toxic
inhibition [14]: Active
PD50 (HT-22 [2]): 88 nM
Activity (HT-22 [15]): Active
Activity (HT-22 [16]): inactive
inhibition [17]: Active
selectivity ratio [3]: > 1140
Activity (HT-22 [18]): inactive
Activity [4]: inactive
Activity (HT-22 [19]): inactive
Activity (HT-22 [20]): inactive
Activity (HT-22 [21]): inactive

COC(=O)c1ccc(CNC2=CC(=O)c3ccccc3C2=O)cc1
CC50 at 24 h [1]: > 100 µM
selectivity ratio [3]: 431

COc1ccc(CNC2=CC(=O)c3ccccc3C2=O)cc1
CC50 at 24 h [1]: > 100 µM
selectivity ratio [3]: 877

CN(C)C1=CC(=O)c2ccccc2C1=O
CC50 at 24 h [1]: > 100 µM
PD50 (HT-22 [2]): 246 nM
selectivity ratio [3]: > 407

O=C1C=C(Nc2ccccc2)C(=O)c2ccccc21
CC50 at 24 h [1]: 7 µM
PD50 (HT-22 [2]): 64 nM
selectivity ratio [3]: 109

O=C1C=C(NCc2cccnc2)C(=O)c2ccccc21
CC50 at 24 h [1]: 37 µM
selectivity ratio [3]: 172

COC1=C(OC)C(=O)C(C/C=C(\C)CC/C=C(\C)CC/C=C(\C)CC/C=C(\C)CC/C=C(\C)CC/C=C(\C)CC/C=C(\C)CC/C=C(\C)CC/C=C(\C)CCC=C(C)C)=C(C)C1=O
Activity (HT-22 [6]): inactive

CN1C(=O)C(Cc2c[nH]c3ccccc23)NC1=S (stereo not given)
Activity (HT-22 [22]): inactive

O=C1C=C(NCCc2ccccc2)C(=O)c2ccccc21
CC50 at 24 h [1]: > 100 µM
selectivity ratio [3]: 171

COC1=C(OC)C(=O)C(CCCCCCCCCCO)=C(C)C1=O
Activity (HT-22 [23]): inactive

CC(C)NC1=CC(=O)c2ccccc2C1=O
CC50 at 24 h [1]: 46 µM
selectivity ratio [3]: 27

CNC1=CC(=O)c2ccccc2C1=O
CC50 at 24 h [1]: > 100 µM
selectivity ratio [3]: 74
